Active and inactive are the calls of the source. The calls are words filed in the database; no cut-off is given here.
What was measured:
Mus musculus [1] = assay: In vivo activation of iNKT cells in C57BL/6 mouse assessed as stimulation of IFNgamma production in serum at 5 ug, ip after 16 hrs by ELISA relative to alpha-GalCer; format: functional, organism-based
Summary of the method: (§1)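 C57BL/6 mice, 5–12 weeks old, in-house bred or purchased. Glycolipid dissolved in PBS with DMSO, given intraperitoneally at 5 μg per mouse. Mice bled 4 h (IL-4) and 16 h (IFN-γ) after injection; cytokines measured in serum. At least 2 separate experiments, 5–8 mice per group per glycolipid.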

Mus musculus [2] = assay: In vivo activation of iNKT cells in C57BL/6 mouse assessed as stimulation of IL4 production in serum at 5 ug, ip after 4 hrs by ELISA; format: functional, organism-based; summary of the method: as §1

With `CCCCCCCCCCCCCCCCCCCCCCCCCC(=O)N[C@@H](CO[C@H]1O[C@H](COC(=O)Nc2ccc(Cl)cc2)[C@H](O)[C@H](O)[C@H]1O)[C@H](O)[C@H](O)CCCCCCCCCCCCCC` the Activity (Mus musculus [1]) was “Active” and the Activity (Mus musculus [2]) was “Active”.

In the case of `CCCCCCCCCCCCCCCCCCCCCCCCCC(=O)N[C@@H](CO[C@H]1O[C@H](C(=O)Nc2ccccc2)[C@H](O)[C@H](O)[C@H]1O)[C@H](O)[C@H](O)CCCCCCCCCCCCCC`, the Activity (Mus musculus [1]) is reported as “Active” and the Activity (Mus musculus [2]) is reported as “inactive”.

For `CCCCCCCCCCCCCCCCCCCCCCCCCC(=O)N[C@@H](CO[C@H]1O[C@H](C(=O)NCc2ccccc2)[C@H](O)[C@H](O)[C@H]1O)[C@H](O)[C@H](O)CCCCCCCCCCCCCC`, the Activity (Mus musculus [1]) was “inactive” and the Activity (Mus musculus [2]) was “inactive”.

For `CCCCCCCCCCCCCCCCCCCCCCCCCC(=O)N[C@@H](CO[C@H]1O[C@H](COC(=O)Nc2cccc3ccccc23)[C@H](O)[C@H](O)[C@H]1O)[C@H](O)[C@H](O)CCCCCCCCCCCCCC`, the Activity (Mus musculus [1]) was “Active” and the Activity (Mus musculus [2]) was “Active”.

`CCCCCCCCCCCCCCCCCCCCCCCCCC(=O)N[C@@H](CO[C@H]1O[C@H](C(=O)Nc2ccc(Cl)c(Cl)c2)[C@H](O)[C@H](O)[C@H]1O)[C@H](O)[C@H](O)CCCCCCCCCCCCCC` was tested, and the Activity (Mus musculus [1]) was “inactive” and the Activity (Mus musculus [2]) was “inactive”.

In the case of `CCCCCCCCCCCCCCCCCCCCCCCCCC(=O)N[C@@H](CO[C@H]1O[C@H](C(=O)NCc2ccc(Cl)c(Cl)c2)[C@H](O)[C@H](O)[C@H]1O)[C@H](O)[C@H](O)CCCCCCCCCCCCCC`, the Activity (Mus musculus [1]) is reported as “inactive” and the Activity (Mus musculus [2]) is reported as “inactive”.

For `CCCCCCCCCCCCCCCCCCCCCCCCCC(=O)N[C@@H](CO[C@H]1O[C@H](C(=O)NCc2ccsc2)[C@H](O)[C@H](O)[C@H]1O)[C@H](O)[C@H](O)CCCCCCCCCCCCCC`, the Activity (Mus musculus [1]) was “Active” and the Activity (Mus musculus [2]) was “inactive”.

With `CCCCCCCCCCCCCCCCCCCCCCCCCC(=O)N[C@@H](CO[C@H]1O[C@H](C(=O)NCc2cccc3ccccc23)[C@H](O)[C@H](O)[C@H]1O)[C@H](O)[C@H](O)CCCCCCCCCCCCCC` the Activity (Mus musculus [1]) was “inactive” and the Activity (Mus musculus [2]) was “inactive”.

In the case of `CCCCCCCCCCCCCCCCCCCCCCCCCC(=O)N[C@@H](CO[C@H]1O[C@H](C(=O)NCCc2ccccc2)[C@H](O)[C@H](O)[C@H]1O)[C@H](O)[C@H](O)CCCCCCCCCCCCCC`, the Activity (Mus musculus [1]) is reported as “inactive” and the Activity (Mus musculus [2]) is reported as “inactive”.

For `CCCCCCCCCCCCCCCCCCCCCCCCCC(=O)N[C@@H](CO[C@H]1O[C@H](COC(=O)Nc2ccncc2)[C@H](O)[C@H](O)[C@H]1O)[C@H](O)[C@H](O)CCCCCCCCCCCCCC`, the Activity (Mus musculus [1]) was “Active” and the Activity (Mus musculus [2]) was “Active”.

— ChEMBL document CHEMBL3588843, “Synthesis of C-5″ and C-6″-modified α-GalCer analogues as iNKT-cell agonists” (Bioorg Med Chem, 2015)
